Source: PubChem BioAssay (several laboratories)
A selection: hits, their analogues and other compounds. The true share with any hit is near 0.97%.
Beta2AR agonist: agonists of human beta-2 adrenergic receptor inducing internalization; response, % (no concentration beside the values); 340,000 compounds, 0.43% hits; P07550; Am2.2-beta2AR cells, FAP receptor internalization, flow cytometry;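 active means response above a set limit, near 3 SD of response in nonfluorescent compounds, cut at about 42% in these data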
Target sequence (P07550 whole entry, looked up): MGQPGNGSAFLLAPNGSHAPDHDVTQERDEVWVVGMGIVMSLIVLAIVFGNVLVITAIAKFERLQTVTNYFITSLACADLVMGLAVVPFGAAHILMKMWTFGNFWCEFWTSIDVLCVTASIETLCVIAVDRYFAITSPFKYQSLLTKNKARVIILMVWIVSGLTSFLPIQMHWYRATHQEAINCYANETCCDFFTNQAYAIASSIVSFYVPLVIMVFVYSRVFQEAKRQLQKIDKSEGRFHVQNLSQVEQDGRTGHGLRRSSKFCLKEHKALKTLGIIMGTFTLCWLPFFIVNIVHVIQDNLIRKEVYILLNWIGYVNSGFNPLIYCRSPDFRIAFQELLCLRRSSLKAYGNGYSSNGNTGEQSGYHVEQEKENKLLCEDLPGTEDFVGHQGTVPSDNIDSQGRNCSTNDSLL
zVAD death inh: blocks zVAD induced death of L929 cells | L929 zVAD necroptosis rescue, ATP luminescence, 24 h; with zVAD 60 µM | viability rescue, % at 10 µM | 220,000 compounds, 0.38% hits;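 active means activation, scaled between plate controls, above about 75%, limit read from the data; inactive means activation under that limit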;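 further: 0% = zVAD with DMSO and 100% = DMSO alone without zVAD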
Mdm2 ligase inh: inhibitors of human Mdm2 E3 ubiquitin ligase; Q00987; 210,000 compounds, 0.11% hits; signal enhancement, % at 5 µM; cell-based MDM2 ubiquitination luciferase reporter, 2 h; 0 = plate control, 100 = twice control, blank-subtracted;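 active means signal enhancement of 30% or more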;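 further: luminescence tracks abundance of the self-degrading MDM2-luciferase fusion protein; higher signal means inhibition of MDM2 E3 ligase activity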
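Buffer or medium: Cells held in DMEM | Assay system: Stable mammalian line carrying autodegrading MDM2–luciferase fusion reporter | Quantity: 2000 cells/well | Times: 4 h settle plus 2 h compound, 37 °C | Doses: One concentration, 5 µM, with 0.2% DMSO | Technique: Luminescence with SteadyLite reagent, 15 min at room temperature | Benchmarks: Plate controls and plate blanks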
TNF necrop inh: TNF-alpha cell death inhibition in Jurkat FADD-/- cells | Jurkat FADD-/- TNF necroptosis rescue, ATP luminescence, 24 h; 0 = TNF only, 100 = no-TNF cells | activation (protection from cell death), % at 10 µM | 220,000 compounds, 0.068% hits;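 active means activation, meaning protection from cell death, of at least 50% relative to plate controls; inactive means activation below 50%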;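 further: necroptosis triggered by 40 ng/mL TNF-alpha added together with compound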
Dynein cargo inh: blocks dynein driven cargo transport along microtubules; z-score, hits read low; 3617.4 mouse cells, GR-EGFP nuclear translocation imaging; test concentration mostly 20 µM; stimulated with dexamethasone, 1 µM; hits give low values; AID 1381; 220,000 compounds, 0.47% hits;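 active means plate z-score of nuclear minus cytoplasmic receptor signal below a set negative limit, without overly bright fluorescence or cell loss, cut at about -3.5 in these data, passing the limit was not always enough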;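 further: z-score of nuclear minus cytoplasmic ring GR-EGFP intensity difference per well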
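medium = tetracycline-free induction medium containing charcoal-stripped FBS | also added = 1.0 µM final dexamethasone stimulus | schedule = 48 h induction, 1 h compound, 30 min dex at 37 °C | technique = fixed, Hoechst-stained cells imaged at 10x for EGFP | measure = GR-EGFP nuclear translocation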
zVAD necrop conf: confirmed blocker of zVAD induced death in L929 cells | AID 463117 | shares compounds with zVAD death inh | L929 zVAD-induced necroptosis rescue, ATP luminescence, 24 h | activation (protection from necroptosis), % at 10 µM | 760 compounds, 16% hits;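 active means mean protection from necroptosis of at least 50% over duplicate tests; inactive means mean protection below 50%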;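 further: 0% = cells with zVAD alone and 100% = vehicle cells without zVAD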
* marks the source's active call; other numbers are inactive results; nt = no result given.

SMILES	Beta2AR agonist	zVAD death inh	Mdm2 ligase inh	TNF necrop inh	Dynein cargo inh	zVAD necrop conf
CCCC(=O)n1nc(-c2cccnc2)nc1NCc1cccs1	19	77*	5	2	-0.54	1
CCOc1ccc(N2C(=O)CC(Sc3nc4ccc(OCC)cc4s3)C2=O)cc1 (stereo unspecified)	-1	0	nt	-20	-0.36	nt
O=S(=O)(Nc1cccc(-c2cn3ccsc3n2)c1)c1ccc(F)cc1	-5	0	-9	1	-0.013	nt
CC1(C(=O)OCC(=O)Nc2ccc3ccccc3c2)CC1(Cl)Cl (stereo unspecified)	1	78*	-7	3	-0.97	2
CC(C)CC(=O)Nc1nc2ccc(S(C)(=O)=O)cc2s1	-5	81*	9	-5	-0.53	10
COCCn1c(=NC(=O)/C=C/c2ccccc2)sc2cc(NC(C)=O)ccc21	-6	81*	-14	-4	-0.41	7
CN=C1S/C(=C\c2cn(CC(=O)OC)c3ccccc23)C(=O)N1C	9	75*	-31	1	-0.31	0
CN1CCCC(CN2c3ccccc3Sc3ccccc32)C1 (stereo unspecified)	22	nt	nt	nt	nt	nt
COC(=O)c1ccc2c(c1)NC(=O)C1CCCN21 (stereo unspecified)	nt	nt	8	nt	nt	nt
O=C(NCc1ccccc1Cl)C1(S(=O)(=O)c2ccc(Cl)cc2)CC1	-1	nt	nt	nt	nt	nt
Cc1[nH][nH]c(=O)c1C(c1c(C)[nH][nH]c1=O)c1cn(C)c2ccccc12	2	80*	-1	-3	-1.2	23
O=C(Nc1nnc(-c2ccncc2)s1)Nc1ccccc1F	-9	78*	-12	4	-0.44	4
COCCN(Cc1cc2cc(C)cc(C)c2nc1Cl)C(=O)Nc1ccccc1	2	0	-2	-14	-0.45	nt
CC(=O)c1ccc(OCC(=O)Nc2ccc3c(c2)CCC3)cc1	-3	75*	14	-2	-0.71	0
O=C(NC(=S)NCc1nc2ccccc2[nH]1)c1ccc(F)cc1	-8	84*	-22	18	1.6	17
Cc1ccc(C(=O)c2ccccc2C(=O)OCC(=O)N2CC(C)CC(C)C2)cc1 (stereo unspecified)	1	nt	nt	nt	nt	nt
CN(C)/C=C/C(=O)c1ccc(-n2cccc2)cc1	-8	77*	-9	0	0.24	3
CCOC(=O)C1C(=O)NC(SCC(=O)Nc2nccs2)=C(C#N)C1c1ccccc1OCC (stereo unspecified)	1	88*	-7	16	-1.4	67*
c1ccc2c3c([nH]c2c1)-c1[nH]ncc1CC3	-5	91*	-5	95*	-0.44	93*
O=C(NCc1ccccc1)C(=O)NCC1OCCN1C(=O)c1ccc(Cl)cc1 (stereo unspecified)	2	-1	3	0	-0.76	nt
CCOC(=O)c1cn(CC)c2cc(Cl)c([N+](=O)[O-])cc2c1=O	-5	-1	-18	-1	0.9	nt
Oc1ccc(/C=N/Nc2ccc(C(F)(F)F)cn2)cc1	-9	83*	5	38	0.38	63*
N#CCOc1nc(N2CCCCC2)nc(N2CCCCC2)n1	-1	34	-12	-1	0.22	nt
O=C(c1ccco1)c1cn(CC(=O)N2CCCCC2)c2ccccc12	-17	1	5	0	0.26	nt
Cc1c(Cc2ccccc2)c(=O)oc2cc(OCC(=O)c3ccccc3)ccc12	6	1	-6	2	0.37	nt
SMILES	Beta2AR agonist	zVAD death inh	Mdm2 ligase inh	TNF necrop inh	Dynein cargo inh	zVAD necrop conf
Nc1c(C(=O)NC2CC2)c2nc3ccccc3nc2n1-c1ccc2c(c1)OCO2	3	51	nt	-8	-0.44	nt
C/C=C/C=C/C(=O)Nc1nccs1	11	86*	-1	11	-0.18	4
COc1ccc(/C=N/Nc2ncc(Br)cn2)c(OC)c1	-16	85*	-18	20	0.95	1
COC1=C(Nc2ccccc2OC)C(=O)c2ccccc2C1=O	-33	1	-7	-6	0.44	nt
O=C(Nc1nccs1)c1cc2c(s1)-c1ccccc1OC2	-6	98*	-22	22	-1.5	49
O=CNC1CCCc2c1[nH]c1ccc(Cl)cc21 (stereo unspecified)	4	1	-2	-3	-0.79	nt
COc1ccc(C(=O)/C=C/c2cn(CC(O)CN3CCOCC3)c3ccccc23)cc1 (stereo unspecified)	10	82*	-1	7	0.67	38
CCCC(=O)Nc1nc2ccc(S(N)(=O)=O)cc2s1	-9	80*	-16	0	-0.16	1
CC(C)(C)c1csc(N/N=C/c2cccnc2)n1	0	77*	0	0	0.41	6
COc1cccc(CNC(=O)CCn2c(=O)oc3ccccc32)c1	-2	0	-11	-1	-0.27	nt
O=S1(=O)c2ccccc2C(CCO)N1Cc1ccccc1 (stereo unspecified)	1	0	26	0	-0.47	nt
O=C(NN=Cc1ccccc1Cl)c1ccc(-n2cnnn2)cc1	-1	nt	nt	nt	nt	nt
O=C1CSC(=S)N1N=C1CCCCCC1	-1	1	nt	2	0.61	nt
Cc1nc2cc(N3CCCCC3)c(NC(=O)c3ccncc3)cc2c(=O)n1Cc1ccccc1	4	-1	2	-1	0.64	nt
CCN(c1ccccc1)S(=O)(=O)c1ccc2c(c1)OCCO2	8	nt	nt	nt	nt	nt
Cc1ccc2c(C)nc(Nc3nc(CSc4nc5ccccc5[nH]4)cc(=O)[nH]3)nc2c1	18	87*	-7	-22	-0.49	53*
Cc1onc(-c2ccccc2Cl)c1C(=O)OCC(=O)c1ccc2c(c1)OCCO2	9	0	-14	-9	-0.98	nt
CCC(C)Sc1nnc(CNS(=O)(=O)c2ccc(F)cc2)n1C (stereo unspecified)	3	nt	nt	nt	nt	nt
Cc1ccc(NC(=O)c2ncn(CCCNCCCN(C)C)n2)cc1C	-3	nt	nt	nt	nt	nt
Cc1cc(C)nc(Sc2ccc(C=O)cc2[N+](=O)[O-])n1	-2	0	0	0	0.22	nt
NC(=O)C1CCN(C(=O)c2cc(S(=O)(=O)N3CCOCC3)ccc2Cl)CC1	4	11	1	0	0.28	nt
CC(=O)Oc1ccc(N2C(=O)C3C4C=CC(CO)(O4)C3C2=O)cc1 (stereo unspecified)	-4	0	-10	1	0.033	nt
O=C(Nc1ccccc1)c1cccc(Cn2cc(C(F)(F)F)ccc2=O)c1	-7	0	-8	1	2.1	nt
